# From ChEMBL document CHEMBL4350961, “Discovery of Pyrrolo[3,2- d]pyrimidin-4-one Derivatives as a New Class of Potent and Cell-Active Inhibitors of P300/CBP-Associated Factor Bromodomain” (J Med Chem, 2019)
# Active and inactive are the calls of the source. The rule behind the calls is not given here.
# Legend:
# [1] = molecular target: Protein kinase C iota type (Homo sapiens) (UniProt P41743); experiment: Inhibition of recombinant full-length human PKCiota at 10 uM using ERMRPRKRQGSVRRRV as substrate measured after 40 mins in presence of [gamma33P]ATP by scintillation counting method
# [2] = molecular target: Myosin light chain kinase, smooth muscle (Homo sapiens) (UniProt Q15746); experiment: Inhibition of recombinant human MLCK (1425 to 1771 residues) at 10 uM using […] as substrate measured after 40 mins in presence of [gamma33P]ATP by scintillation counting method
# Chain of Myosin light chain kinase, smooth muscle (Homo sapiens) (Q15746 whole entry, the tested form may be a part): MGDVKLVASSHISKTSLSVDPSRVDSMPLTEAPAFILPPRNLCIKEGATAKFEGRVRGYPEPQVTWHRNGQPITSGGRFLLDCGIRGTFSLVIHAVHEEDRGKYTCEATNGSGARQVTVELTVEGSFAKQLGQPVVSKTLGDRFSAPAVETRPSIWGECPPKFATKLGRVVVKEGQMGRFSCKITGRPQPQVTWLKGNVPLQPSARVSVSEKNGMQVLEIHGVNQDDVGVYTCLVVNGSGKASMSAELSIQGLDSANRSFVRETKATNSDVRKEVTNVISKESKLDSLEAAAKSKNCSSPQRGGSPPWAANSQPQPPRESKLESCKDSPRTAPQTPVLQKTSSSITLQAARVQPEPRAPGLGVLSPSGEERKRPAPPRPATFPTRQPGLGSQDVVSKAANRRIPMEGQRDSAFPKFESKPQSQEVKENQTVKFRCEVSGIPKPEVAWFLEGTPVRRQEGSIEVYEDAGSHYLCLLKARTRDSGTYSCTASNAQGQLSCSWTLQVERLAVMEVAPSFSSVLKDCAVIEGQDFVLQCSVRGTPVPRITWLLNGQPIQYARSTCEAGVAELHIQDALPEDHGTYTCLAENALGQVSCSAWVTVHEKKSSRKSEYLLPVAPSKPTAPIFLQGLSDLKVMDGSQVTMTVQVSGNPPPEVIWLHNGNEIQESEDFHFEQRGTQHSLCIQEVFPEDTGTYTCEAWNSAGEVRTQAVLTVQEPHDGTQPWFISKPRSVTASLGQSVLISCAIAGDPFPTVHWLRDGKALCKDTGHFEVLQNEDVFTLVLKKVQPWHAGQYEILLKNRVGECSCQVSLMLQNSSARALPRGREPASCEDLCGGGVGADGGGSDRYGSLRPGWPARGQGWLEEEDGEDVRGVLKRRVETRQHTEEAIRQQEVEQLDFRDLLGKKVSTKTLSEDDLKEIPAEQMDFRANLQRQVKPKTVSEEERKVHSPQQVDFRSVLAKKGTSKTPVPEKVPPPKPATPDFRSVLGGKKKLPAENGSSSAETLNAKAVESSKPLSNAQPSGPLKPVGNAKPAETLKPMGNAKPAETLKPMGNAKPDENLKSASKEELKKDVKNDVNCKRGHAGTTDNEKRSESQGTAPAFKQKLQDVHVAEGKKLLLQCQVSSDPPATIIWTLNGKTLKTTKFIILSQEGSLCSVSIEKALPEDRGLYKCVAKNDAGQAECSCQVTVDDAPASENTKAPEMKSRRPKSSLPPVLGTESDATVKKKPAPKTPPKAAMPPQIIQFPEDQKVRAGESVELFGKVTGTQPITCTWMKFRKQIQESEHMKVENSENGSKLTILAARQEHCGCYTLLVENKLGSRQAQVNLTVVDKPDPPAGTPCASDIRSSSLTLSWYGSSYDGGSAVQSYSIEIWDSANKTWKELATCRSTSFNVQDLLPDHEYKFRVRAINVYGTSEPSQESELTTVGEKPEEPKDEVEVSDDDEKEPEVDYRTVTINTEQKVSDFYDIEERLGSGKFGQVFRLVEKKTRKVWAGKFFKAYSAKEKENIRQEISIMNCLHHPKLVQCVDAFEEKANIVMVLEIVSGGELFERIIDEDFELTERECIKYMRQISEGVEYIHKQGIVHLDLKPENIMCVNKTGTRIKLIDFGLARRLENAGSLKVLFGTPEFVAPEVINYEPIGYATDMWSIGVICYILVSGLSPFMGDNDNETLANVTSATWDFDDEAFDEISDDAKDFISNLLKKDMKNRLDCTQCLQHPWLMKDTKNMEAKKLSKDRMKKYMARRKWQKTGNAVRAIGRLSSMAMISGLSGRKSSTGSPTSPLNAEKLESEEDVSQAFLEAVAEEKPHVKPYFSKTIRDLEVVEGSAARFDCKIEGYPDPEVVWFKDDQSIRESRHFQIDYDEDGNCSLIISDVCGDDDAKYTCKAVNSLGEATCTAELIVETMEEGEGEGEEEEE
# [3] = molecular target: Proto-oncogene tyrosine-protein kinase Src (Homo sapiens) (UniProt P12931); experiment: Inhibition of recombinant full-length human SRC at 10 uM using Cdc2 peptide as substrate measured after 40 mins in presence of [gamma33P]ATP by scintillation counting method
# Chain of Proto-oncogene tyrosine-protein kinase Src (Homo sapiens) (P12931 2-536 limits assumed): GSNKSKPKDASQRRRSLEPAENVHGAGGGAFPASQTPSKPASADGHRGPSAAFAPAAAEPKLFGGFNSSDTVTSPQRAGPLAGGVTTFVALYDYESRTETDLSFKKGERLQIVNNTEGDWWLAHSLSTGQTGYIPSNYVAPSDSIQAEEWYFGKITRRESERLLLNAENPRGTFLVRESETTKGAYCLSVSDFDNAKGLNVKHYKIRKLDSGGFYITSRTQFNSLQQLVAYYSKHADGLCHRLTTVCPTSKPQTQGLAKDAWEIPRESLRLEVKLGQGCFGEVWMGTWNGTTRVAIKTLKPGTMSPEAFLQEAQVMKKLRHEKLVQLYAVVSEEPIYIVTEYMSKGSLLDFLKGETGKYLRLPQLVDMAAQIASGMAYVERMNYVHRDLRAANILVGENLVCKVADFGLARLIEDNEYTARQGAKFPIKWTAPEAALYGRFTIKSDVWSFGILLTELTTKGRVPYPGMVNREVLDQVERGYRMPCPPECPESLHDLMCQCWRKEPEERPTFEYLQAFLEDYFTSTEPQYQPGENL
# [4] = molecular target: Serine/threonine-protein kinase Chk1 (Homo sapiens) (UniProt O14757); experiment: Inhibition of recombinant full length human CHK1 at 10 uM using KKKVSRSGLYRSPSMPENLNRPR as substrate measured after 40 mins in presence of [gamma33P]ATP by scintillation counting method
# Chain of Serine/threonine-protein kinase Chk1 (Homo sapiens) (O14757 whole entry): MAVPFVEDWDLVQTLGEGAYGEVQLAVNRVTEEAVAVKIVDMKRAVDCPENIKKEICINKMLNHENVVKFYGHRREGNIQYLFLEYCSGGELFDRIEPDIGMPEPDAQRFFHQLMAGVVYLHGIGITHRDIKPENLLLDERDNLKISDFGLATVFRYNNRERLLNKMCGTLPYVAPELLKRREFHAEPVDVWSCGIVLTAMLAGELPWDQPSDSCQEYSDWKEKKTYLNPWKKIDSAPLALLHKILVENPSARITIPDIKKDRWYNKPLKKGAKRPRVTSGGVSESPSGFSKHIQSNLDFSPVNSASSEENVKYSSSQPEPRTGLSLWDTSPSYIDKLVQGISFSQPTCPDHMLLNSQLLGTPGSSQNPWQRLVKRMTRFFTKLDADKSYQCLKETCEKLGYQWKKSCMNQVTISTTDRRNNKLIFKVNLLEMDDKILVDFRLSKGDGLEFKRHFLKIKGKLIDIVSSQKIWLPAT
# [5] = molecular target: Serine/threonine-protein kinase STK11 (Homo sapiens) (UniProt Q15831); experiment: Inhibition of recombinant full-length human LKB1 at 10 uM using LSNLYHQGKFLQTFCGSPLYRRR as substrate measured after 40 mins in presence of [gamma33P]ATP by scintillation counting method
# [6] = molecular target: Dual specificity tyrosine-phosphorylation-regulated kinase 1B (Homo sapiens) (UniProt Q9Y463); experiment: Inhibition of recombinant full-length human DYRK1B at 10 uM using RRRFRPASPLRGPPK as substrate measured after 40 mins in presence of [gamma33P]ATP by scintillation counting method
# Chain of Dual specificity tyrosine-phosphorylation-regulated kinase 1B (Homo sapiens) (Q9Y463 whole entry, looked up, the tested form may be a part): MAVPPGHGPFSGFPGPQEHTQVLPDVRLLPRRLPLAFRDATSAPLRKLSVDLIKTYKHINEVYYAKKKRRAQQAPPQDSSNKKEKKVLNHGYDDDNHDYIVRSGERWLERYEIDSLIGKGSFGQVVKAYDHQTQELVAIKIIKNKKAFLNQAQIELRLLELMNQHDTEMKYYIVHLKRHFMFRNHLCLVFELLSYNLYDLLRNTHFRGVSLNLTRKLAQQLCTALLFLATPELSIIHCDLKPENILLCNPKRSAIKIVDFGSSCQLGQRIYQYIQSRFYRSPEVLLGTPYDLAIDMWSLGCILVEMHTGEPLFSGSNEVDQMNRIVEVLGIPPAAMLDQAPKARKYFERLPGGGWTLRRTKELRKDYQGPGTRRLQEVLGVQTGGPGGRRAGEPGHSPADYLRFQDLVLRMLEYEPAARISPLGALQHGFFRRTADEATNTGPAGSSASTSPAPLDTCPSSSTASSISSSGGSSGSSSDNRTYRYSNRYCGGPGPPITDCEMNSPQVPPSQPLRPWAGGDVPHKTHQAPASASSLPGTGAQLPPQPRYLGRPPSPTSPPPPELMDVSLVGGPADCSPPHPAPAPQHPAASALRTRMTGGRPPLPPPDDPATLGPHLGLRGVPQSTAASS
# [7] = system: Homeodomain-interacting protein kinase 2 (Homo sapiens), Q9H2X6 [UNDEFINED MUTATION]; experiment: Inhibition of recombinant human HIPK2 I471N mutant (165 to 564 residues) at 10 uM using myelin basic protein as substrate measured after 40 mins in presence of [gamma33P]ATP by scintillation counting method
# [8] = molecular target: Macrophage-stimulating protein receptor (Homo sapiens) (UniProt Q04912); experiment: Inhibition of human Ron (983 to end residues) using GGMEDIYFEFMGGKKK as substrate measured after 40 mins in presence of [gamma33P]ATP by scintillation counting method
# Method in brief: (§1)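 Kinase panel of 422 kinases screened by Eurofins KinaseProfiler at a single test-compound concentration of 10 µM.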
# [9] = molecular target: Tyrosine-protein kinase Lyn (Mus musculus) (UniProt P25911); experiment: Inhibition of mouse Lyn at 10 uM
# [10] = molecular target: Protein polybromo-1 (Homo sapiens) (UniProt Q86U86); experiment: Binding affinity to human partial length PBRM1 bromodomain 5 (S645 to D766 residues) expressed in bacterial expression system at 1 uM by BROMOscan assay
# Method in brief: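 BROMOscan bromodomain cross-screen run by an outside service, compound at 1 µM against 32 recombinant bromodomains. Binding given as percent of control.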
# [11] = molecular target: Proto-oncogene tyrosine-protein kinase receptor Ret (Homo sapiens) (UniProt P07949); experiment: Inhibition of human Ret (658 to end residues) using KKKSPGEYVNIEFG as substrate measured after 40 mins in presence of [gamma33P]ATP by scintillation counting method; method in brief: as §1
# [12] = Tmax in Sprague-Dawley rat at 10 mg/kg, po administered via gavage by LC-MS/MS analysis; type: ADME, organism-based; settings: in vivo
# [13] = Aqueous solubility of the compound by HPLC analysis; type: physicochemical; settings: buffer
# Method in brief: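 Measured by HPLC on a C18 reversed-phase column.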
# [14] = molecular target: Death-associated protein kinase 2 (Homo sapiens) (UniProt Q9UIK4); experiment: Inhibition of recombinant full-length human DAPK2 at 10 uM using calmodulin as substrate measured after 40 mins in presence of [gamma33P]ATP by scintillation counting method
# [15] = system: Proto-oncogene tyrosine-protein kinase receptor Ret (Homo sapiens), P07949 [V804M]; experiment: Inhibition of human Ret V804M mutant (658 to end residues) using KKKVSRSGLYRSPSMPENLNRPR as substrate measured after 40 mins in presence of [gamma33P]ATP by scintillation counting method; method in brief: as §1
# [16] = molecular target: CDK7/Cyclin H/MNAT1 (Homo sapiens) (UniProt P51946+P50613+P51948); experiment: Inhibition of recombinant full length human CDK7/cyclin H/MAT1 at 10 uM using peptide substrate measured after 40 mins in presence of [gamma33P]ATP by scintillation counting method; type: protein-complex assay
# [17] = molecular target: Death-associated protein kinase 3 (Homo sapiens) (UniProt O43293); experiment: Inhibition of human ZIPK (1 to 290 residues) using KKLNRTLSFAEPG as substrate measured after 40 mins in presence of [gamma33P]ATP by scintillation counting method
# [18] = molecular target: Activin receptor type-2A (Homo sapiens) (UniProt P27037); experiment: Inhibition of recombinant human ACTR2 (162 to end residues) at 10 uM using casein as substrate measured after 120 mins in presence of [gamma33P]ATP by scintillation counting method
# Mus musculus = organism: Mus musculus; experiment: Inhibition of recombinant mouse ABL L782P/G784R/W785L/L786V mutant (27 to end residues) at 10 uM using EAIYAAPFAKKK as substrate measured after 40 mins in presence of [gamma33P]ATP by scintillation counting method
# [19] = system: Hepatocyte growth factor receptor (Homo sapiens), P08581 [M1250T]; experiment: Inhibition of recombinant human MET A1209G/V1290L/M1268T mutant (974 to end residues) at 10 uM using KKKGQEEEYVFIE as substrate measured after 40 mins in presence of [gamma33P]ATP by scintillation counting method
# [20] = molecular target: Homeodomain-interacting protein kinase 4 (Homo sapiens) (UniProt Q8NE63); experiment: Inhibition of recombinant full-length human HIPK4 at 10 uM using RRRFRPASPLRGPPK as substrate measured after 40 mins in presence of [gamma33P]ATP by scintillation counting method
# [21] = molecular target: Inhibitor of nuclear factor kappa-B kinase subunit beta (Homo sapiens) (UniProt O14920); experiment: Inhibition of recombinant full-length human IKKbeta at 10 uM using peptide substrate measured after 40 mins in presence of [gamma33P]ATP by scintillation counting method
# Chain of Inhibitor of nuclear factor kappa-B kinase subunit beta (Homo sapiens) (O14920 whole entry): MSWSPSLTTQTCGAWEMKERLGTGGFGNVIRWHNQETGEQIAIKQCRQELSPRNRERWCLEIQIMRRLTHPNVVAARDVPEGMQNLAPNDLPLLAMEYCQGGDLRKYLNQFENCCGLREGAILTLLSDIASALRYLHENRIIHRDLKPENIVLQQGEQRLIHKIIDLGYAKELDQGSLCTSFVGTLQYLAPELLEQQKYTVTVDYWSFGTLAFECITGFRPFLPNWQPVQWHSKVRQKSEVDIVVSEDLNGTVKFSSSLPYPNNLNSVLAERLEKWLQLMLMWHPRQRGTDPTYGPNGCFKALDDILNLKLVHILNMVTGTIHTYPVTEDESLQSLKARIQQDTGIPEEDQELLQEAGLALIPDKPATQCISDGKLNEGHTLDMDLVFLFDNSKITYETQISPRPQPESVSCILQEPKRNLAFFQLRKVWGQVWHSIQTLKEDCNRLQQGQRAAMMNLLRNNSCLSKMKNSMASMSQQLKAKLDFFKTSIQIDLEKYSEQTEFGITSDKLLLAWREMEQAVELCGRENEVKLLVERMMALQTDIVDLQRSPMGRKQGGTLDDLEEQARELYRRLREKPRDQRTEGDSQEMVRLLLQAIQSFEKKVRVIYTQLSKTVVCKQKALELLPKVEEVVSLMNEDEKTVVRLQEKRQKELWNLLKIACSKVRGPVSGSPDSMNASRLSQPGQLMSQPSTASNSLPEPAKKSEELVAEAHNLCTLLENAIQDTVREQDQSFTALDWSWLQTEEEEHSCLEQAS
# [22] = molecular target: Receptor-type tyrosine-protein kinase FLT3 (Homo sapiens) (UniProt P36888); experiment: Inhibition of recombinant human Flt3 (564 to end residues) at 10 uM using EAIYAAPFAKKK as substrate measured after 40 mins in presence of [gamma33P]ATP by scintillation counting method
# [23] = molecular target: Wee1-like protein kinase (Homo sapiens) (UniProt P30291); experiment: Inhibition of human Wee1 (214 to end residues) using LSNLYHQGKFLQTFCGSPLYRRR as substrate measured after 40 mins in presence of [gamma33P]ATP by scintillation counting method
# [24] = molecular target: Tyrosine-protein kinase Fyn (Homo sapiens) (UniProt P06241); experiment: Inhibition of recombinant full-length human FYN at 10 uM using Cdc2 peptide as substrate measured after 40 mins in presence of [gamma33P]ATP by scintillation counting method
# Chain of Tyrosine-protein kinase Fyn (Homo sapiens) (P06241 2-537 limits assumed): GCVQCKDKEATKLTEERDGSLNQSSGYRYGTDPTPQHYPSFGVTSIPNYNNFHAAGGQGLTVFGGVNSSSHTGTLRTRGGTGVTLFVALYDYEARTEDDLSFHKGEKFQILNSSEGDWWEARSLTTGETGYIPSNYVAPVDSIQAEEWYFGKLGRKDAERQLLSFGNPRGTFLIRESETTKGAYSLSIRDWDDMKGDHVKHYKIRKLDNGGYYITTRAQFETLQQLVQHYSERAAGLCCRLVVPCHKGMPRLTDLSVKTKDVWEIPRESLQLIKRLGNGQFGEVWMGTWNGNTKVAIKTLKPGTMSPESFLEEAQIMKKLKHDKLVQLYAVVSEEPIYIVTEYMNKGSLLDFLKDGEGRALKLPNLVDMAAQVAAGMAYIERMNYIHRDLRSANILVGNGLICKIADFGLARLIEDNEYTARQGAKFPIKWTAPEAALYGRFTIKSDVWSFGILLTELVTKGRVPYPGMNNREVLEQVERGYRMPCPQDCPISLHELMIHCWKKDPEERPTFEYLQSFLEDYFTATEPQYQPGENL
compound,measurement,setting,value
CN1C[C@H](Nc2nc3cc[nH]c3c(=O)n2C)C[C@H](c2ccc3c(c2)OCCO3)C1,inhibition,[1],inactive
same,inhibition,[2],inactive
same,inhibition,[3],inactive
same,inhibition,[4],inactive
same,inhibition,[5],inactive
same,inhibition,[6],inactive
same,inhibition,[7],inactive
same,inhibition,[8],inactive
same,inhibition,[9],inactive
same,Activity,[10],inactive
same,inhibition,[11],inactive
same,Tmax,[12],40.2 min
same,solubility,[13],480 µM
same,inhibition,[14],inactive
same,inhibition,[15],inactive
same,inhibition,[16],inactive
same,inhibition,[17],inactive
same,inhibition,[18],inactive
same,inhibition,Mus musculus,inactive
same,inhibition,[19],inactive
same,inhibition,[20],inactive
same,inhibition,[21],inactive
same,inhibition,[22],inactive
same,inhibition,[23],inactive
same,inhibition,[24],inactive
